Assay results reported in ChEMBL document CHEMBL3259650, “Synthesis of symmetrically substituted 3,3-dibenzyl-4-hydroxy-3,4-dihydro-1H-quinolin-2-ones, as novel quinoline derivatives with antibacterial activity” (Eur J Med Chem, 2014).
Converted amounts (≈) assume the structure as drawn. The source made the active and inactive calls. The rule behind the calls is not given here.

Assays:
Staphylococcus aureus [1] = experiment: Antibacterial activity against Staphylococcus aureus ATCC 6538p assessed as growth inhibition after 24 hrs by micro dilution method; type: functional
In short: (§1)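 MIC determined by broth microdilution in casein soy broth (pH 7.3) at an inoculum of 10^5 CFU/mL, incubated 24 h at 37 C. Levofloxacin was the comparator and controls were run alongside. Samples were tested in quadruplicate.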

Shigella sonnei [2] = experiment: Antibacterial activity against Shigella sonnei ATCC 15305; type: functional
Pseudomonas aeruginosa = experiment: Antibacterial activity against Pseudomonas aeruginosa ATCC […] assessed as growth inhibition after 24 hrs by micro dilution method; type: functional; in short: as §1
Shigella sonnei [3] = experiment: Antibacterial activity against Shigella sonnei ATCC 15305 assessed as growth inhibition after 24 hrs by micro dilution method; type: functional; details: ATCC 15305, 24 h; in short: as §1
Escherichia coli [4] = experiment: Antibacterial activity against Escherichia coli ATCC 25922; type: functional
Escherichia coli [5] = experiment: Antibacterial activity against Escherichia coli ATCC 25922 assessed as growth inhibition after 24 hrs by micro dilution method; type: functional; details: ATCC 25922, 24 h; in short: as §1
Staphylococcus aureus [6] = experiment: Antibacterial activity against Staphylococcus aureus ATCC 6538p; type: functional; in short: as §1
Bacillus spizizenii = experiment: Antibacterial activity against Bacillus subtilis ATCC 6633 assessed as growth inhibition after 24 hrs by micro dilution method; type: functional; details: ATCC 6633, 24 h; in short: as §1
Klebsiella aerogenes = experiment: Antibacterial activity against Enterobacter aerogenes ATCC 13048 assessed as growth inhibition after 24 hrs by micro dilution method; type: functional; details: ATCC 13048, 24 h; in short: as §1
Salmonella typhimurium [7] = experiment: Antibacterial activity against Salmonella typhimurium ATCC 14028; type: functional, Salmonella enterica subsp. enterica serovar Typhimurium; in short: as §1
Morganella morganii [8] = experiment: Antibacterial activity against Morganella morganii ATCC 8019 assessed as growth inhibition by measuring turbidity of medium measured over 10 hrs by microplate reader analysis; type: functional, organism-based
In short: (§2)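 Overnight casein soy broth cultures (37 C) were centrifuged, resuspended in fresh medium and adjusted to about 5 10^7 cells/mL (OD620 0.2). Cells were grown in microplate wells to mid-log phase, then twofold serial dilutions of the test agents in fresh medium were added. OD620 was read every 15 min at 23 C for 10 h, with 30 s shaking between reads. Runs were in quadruplicate.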

Enterococcus sp. [9] = experiment: Antibacterial activity against Enterococcus sp. ATCC 6589; type: functional
Burkholderia cepacia [10] = experiment: Antibacterial activity against Burkholderia cepacia ATCC 17759; type: functional
Enterococcus sp. [11] = experiment: Antibacterial activity against Enterococcus sp. ATCC 6589 assessed as growth inhibition by measuring turbidity of medium measured over 10 hrs by microplate reader analysis; type: functional, organism-based; in short: as §2
Salmonella typhimurium [12] = experiment: Antibacterial activity against Salmonella typhimurium ATCC 14028 assessed as growth inhibition after 24 hrs by micro dilution method; type: functional, Salmonella enterica subsp. enterica serovar Typhimurium; details: Salmonella enterica, ATCC 14028, 24 h; in short: as §1
Morganella morganii [13] = experiment: Antibacterial activity against Morganella morganii ATCC 8019; type: functional
Enterococcus sp. [14] = experiment: Antibacterial activity against Enterococcus sp. ATCC 6589 assessed as growth inhibition after 24 hrs by micro dilution method; type: functional; details: ATCC 6589, 24 h; in short: as §1
Morganella morganii [15] = experiment: Antibacterial activity against Morganella morganii ATCC 8019 assessed as growth inhibition after 24 hrs by micro dilution method; type: functional; details: ATCC 8019, 24 h; in short: as §1
Morganella morganii [16] = experiment: Antibacterial activity against Morganella morganii ATCC 8019 assessed as growth inhibition by measuring turbidity of medium at >= MIC measured over 10 hrs by microplate reader analysis; type: functional, organism-based; in short: as §2
Enterococcus sp. [17] = experiment: Antibacterial activity against Enterococcus sp. ATCC 6589 assessed as growth inhibition by measuring turbidity of medium at MIC measured over 10 hrs by microplate reader analysis; type: functional, organism-based; in short: as §2
Enterococcus sp. [18] = experiment: Antibacterial activity against Enterococcus sp. ATCC 6589 assessed as growth inhibition by measuring turbidity of medium at 6.25 to 100 ug/mL measured over 10 hrs by microplate reader analysis; type: functional, organism-based; in short: as §2
Burkholderia cepacia [19] = experiment: Antibacterial activity against Burkholderia cepacia ATCC 17759 assessed as growth inhibition after 24 hrs by micro dilution method; type: functional; details: ATCC 17759, 24 h; in short: as §1
Enterococcus sp. [20] = experiment: Antibacterial activity against Enterococcus sp. ATCC 6589 assessed as growth inhibition by measuring turbidity of medium at 25 to 400 ug/mL measured over 10 hrs by microplate reader analysis; type: functional, organism-based; in short: as §2
Enterococcus sp. [21] = experiment: Antibacterial activity against Enterococcus sp. ATCC 6589 assessed as growth inhibition by measuring turbidity of medium at 3.12 ug/mL measured after 3 hrs by microplate reader analysis; type: functional, organism-based; in short: as §2

| SMILES | MIC (Staphylococcus aureus [1]) [µg/mL] | MLC (Shigella sonnei [2]) [µg/mL] | MIC (Pseudomonas aeruginosa) [µg/mL] | MIC (Shigella sonnei [3]) [µg/mL] | MLC (Escherichia coli [4]) [µg/mL] | MIC (Escherichia coli [5]) [µg/mL] | MLC (Staphylococcus aureus [6]) [µg/mL] | MIC (Bacillus spizizenii) [µg/mL] | further results |
| --- | --- | --- | --- | --- | --- | --- | --- | --- | --- |
| O=C1Nc2ccccc2C(O)C1(Cc1ccc(Cl)cc1)Cc1ccc(Cl)cc1 (stereo not given) | 6.25 (≈ 15.2 µM) | 100 (≈ 243 µM) | 100 (≈ 243 µM) | 6.25 (≈ 15.2 µM) | 25 (≈ 60.6 µM) | 1.52 (≈ 3.69 µM) | 100 (≈ 243 µM) | 1.56 (≈ 3.78 µM) | – |
| Cc1ccc2c(c1)C(O)C(Cc1ccccc1)(Cc1ccccc1)C(=O)N2 (stereo not given) | 50 (≈ 140 µM) | >200 | 100 (≈ 280 µM) | 50 (≈ 140 µM) | >200 | 25 (≈ 69.9 µM) | >200 | 50 (≈ 140 µM) | – |
| COc1ccc(CC2(Cc3ccc(OC)cc3)C(=O)Nc3ccccc3C2O)cc1 (stereo not given) | 100 (≈ 248 µM) | >200 | 100 (≈ 248 µM) | 100 (≈ 248 µM) | >200 | 100 (≈ 248 µM) | 200 (≈ 496 µM) | 100 (≈ 248 µM) | – |
| CCN1C(=O)C(Cc2ccc(Cl)cc2)(Cc2ccc(Cl)cc2)C(O)c2cc(Cl)ccc21 (stereo not given) | 6.25 (≈ 13.2 µM) | 100 (≈ 211 µM) | 50 (≈ 105 µM) | 50 (≈ 105 µM) | 100 (≈ 211 µM) | 50 (≈ 105 µM) | 50 (≈ 105 µM) | 3.12 (≈ 6.57 µM) | MIC (Klebsiella aerogenes): 50 µg/mL (≈ 105 µM); MLC (Salmonella typhimurium [7]): 100 µg/mL (≈ 211 µM); growth inhibition (GI) (Morganella morganii [8]): Dose-dependent effect; MLC (Enterococcus sp. [9]): 25 µg/mL (≈ 52.7 µM); MLC (Burkholderia cepacia [10]): 12.5 µg/mL (≈ 26.3 µM); growth inhibition (GI) (Enterococcus sp. [11]): Dose-dependent effect; MIC (Salmonella typhimurium [12]): 50 µg/mL (≈ 105 µM); MLC (Morganella morganii [13]): 12.5 µg/mL (≈ 26.3 µM); MIC (Enterococcus sp. [14]): 6.25 µg/mL (≈ 13.2 µM); MIC (Morganella morganii [15]): 6.25 µg/mL (≈ 13.2 µM) |
| CCOC(=O)CN1C(=O)C(Cc2ccccc2)(Cc2ccccc2)C(O)c2ccccc21 (stereo not given) | > 200 | – | > 200 | > 200 | >200 | 100 (≈ 233 µM) | – | > 200 | – |
| COc1ccc2c(c1)C(O)C(Cc1ccccc1)(Cc1ccccc1)C(=O)N2 (stereo not given) | 100 (≈ 268 µM) | >200 | 100 (≈ 268 µM) | 100 (≈ 268 µM) | >200 | 100 (≈ 268 µM) | >200 | 50 (≈ 134 µM) | – |
| O=C1Nc2ccc(F)cc2C(O)C1(Cc1ccccc1)Cc1ccccc1 (stereo not given) | 50 (≈ 138 µM) | >200 | 50 (≈ 138 µM) | 25 (≈ 69.2 µM) | >200 | 25 (≈ 69.2 µM) | >200 | 25 (≈ 69.2 µM) | – |
| O=C1Nc2ccc(Cl)cc2C(O)C1(Cc1ccc(Cl)cc1)Cc1ccc(Cl)cc1 (stereo not given) | 3.12 (≈ 6.98 µM) | 12.5 (≈ 28 µM) | 50 (≈ 112 µM) | 3.12 (≈ 6.98 µM) | 50 (≈ 112 µM) | 3.12 (≈ 6.98 µM) | 12.5 (≈ 28 µM) | 3.12 (≈ 6.98 µM) | MIC (Klebsiella aerogenes): 50 µg/mL (≈ 112 µM); MLC (Salmonella typhimurium [7]): 100 µg/mL (≈ 224 µM); MLC (Enterococcus sp. [9]): 50 µg/mL (≈ 112 µM); MIC (Salmonella typhimurium [12]): 50 µg/mL (≈ 112 µM); MLC (Morganella morganii [13]): 6.25 µg/mL (≈ 14 µM); MIC (Enterococcus sp. [14]): 6.25 µg/mL (≈ 14 µM); growth inhibition (GI) (Morganella morganii [16]): Active; MIC (Morganella morganii [15]): 6.25 µg/mL (≈ 14 µM); growth inhibition (GI) (Enterococcus sp. [17]): Active |
| COc1cccc2c1NC(=O)C(Cc1ccccc1)(Cc1ccccc1)C2O (stereo not given) | 100 (≈ 268 µM) | >200 | 100 (≈ 268 µM) | 100 (≈ 268 µM) | >200 | 100 (≈ 268 µM) | >200 | 100 (≈ 268 µM) | – |
| C[C@H]1COc2c(N3CCN(C)CC3)c(F)cc3c(=O)c(C(=O)O)cn1c23.C[C@H]1COc2c(N3CCN(C)CC3)c(F)cc3c(=O)c(C(=O)O)cn1c23.O [LEVOFLOXACIN] | 3.12 | 3.12 | 3.12 | 3.12 | 3.12 | 3.12 | 3.12 | 3.12 | MIC (Klebsiella aerogenes): 0.78 µg/mL; MLC (Salmonella typhimurium [7]): 0.78 µg/mL; MLC (Enterococcus sp. [9]): 0.78 µg/mL; MLC (Burkholderia cepacia [10]): 0.78 µg/mL; MIC (Salmonella typhimurium [12]): 0.78 µg/mL; growth inhibition (GI) (Enterococcus sp. [18]): Active; MIC (Burkholderia cepacia [19]): 0.78 µg/mL; MLC (Morganella morganii [13]): 0.78 µg/mL; MIC (Enterococcus sp. [14]): 0.78 µg/mL; MIC (Morganella morganii [15]): 0.78 µg/mL |
| O=C1Nc2ccc(Cl)cc2C(O)C1(Cc1ccccc1)Cc1ccccc1 (stereo not given) | 25 (≈ 66.2 µM) | >200 | 50 (≈ 132 µM) | 12.5 (≈ 33.1 µM) | 200 (≈ 529 µM) | 12.5 (≈ 33.1 µM) | >200 | 12.5 (≈ 33.1 µM) | – |
| O=C1N(Cc2ccc(Cl)cc2)c2ccc(Cl)cc2C(O)C1(Cc1ccc(Cl)cc1)Cc1ccc(Cl)cc1 (stereo not given) | 50 (≈ 87.5 µM) | 100 (≈ 175 µM) | 50 (≈ 87.5 µM) | 50 (≈ 87.5 µM) | >100 | 50 (≈ 87.5 µM) | 100 (≈ 175 µM) | > 100 | – |
| CCN1C(=O)C(Cc2ccccc2)(Cc2ccccc2)C(O)c2ccccc21 (stereo not given) | 100 (≈ 269 µM) | >200 | 100 (≈ 269 µM) | 200 (≈ 538 µM) | >200 | 100 (≈ 269 µM) | >200 | 12.5 (≈ 33.6 µM) | – |
| O=C1Nc2ccccc2C(O)C1(Cc1ccccc1)Cc1ccccc1 (stereo not given) | 50 (≈ 146 µM) | >200 | 100 (≈ 291 µM) | 50 (≈ 146 µM) | >200 | 100 (≈ 291 µM) | >200 | 100 (≈ 291 µM) | – |
| CN1C(=O)C(Cc2ccccc2)(Cc2ccccc2)C(O)c2ccccc21 (stereo not given) | 100 (≈ 280 µM) | >200 | 100 (≈ 280 µM) | 100 (≈ 280 µM) | >200 | 50 (≈ 140 µM) | >200 | 50 (≈ 140 µM) | – |
| CC1(C)S[C@@H]2[C@H](NC(=O)[C@H](N)c3ccccc3)C(=O)N2[C@H]1C(=O)O | – | – | – | – | – | – | – | – | growth inhibition (GI) (Enterococcus sp. [20]): Active |
| O=C1Nc2ccccc2C(O)C1(Cc1ccccc1Cl)Cc1ccccc1Cl (stereo not given) | 12.5 (≈ 30.3 µM) | 200 (≈ 485 µM) | 100 (≈ 243 µM) | 12.5 (≈ 30.3 µM) | 200 (≈ 485 µM) | 12.5 (≈ 30.3 µM) | 200 (≈ 485 µM) | 12.5 (≈ 30.3 µM) | growth inhibition (GI) (Enterococcus sp. [21]): inactive |
| O=C1N(Cc2ccccc2)c2ccccc2C(O)C1(Cc1ccccc1)Cc1ccccc1 (stereo not given) | 100 (≈ 231 µM) | >200 | > 200 | 200 (≈ 461 µM) | >200 | 100 (≈ 231 µM) | >200 | 100 (≈ 231 µM) | – |
